Source: ChEMBL document CHEMBL3091318, “Potent and broad-spectrum antibacterial activity of indole-based bisamidine antibiotics: synthesis and SAR of novel analogs of MBX 1066 and MBX 1090” (2013)
≈ marks a conversion by molar mass, not a printed value.

Tests used:
Format in all cases: functional
Escherichia coli [1] = test: Antimicrobial activity against TolC efflux-deficient Escherichia coli K-12 after 16 to 20 hrs by broth microdilution method
Outline: (§1)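 CLSI broth microdilution. Log-phase cultures grown in cation-adjusted Mueller–Hinton broth and seeded at 1×10^5 CFU/mL. Plates incubated at 37 °C with shaking for 16–20 h. DMSO stocks of compound were diluted into medium to 1% DMSO final. Growth was read as OD600. MIC (μg/ml) is the lowest concentration with no apparent growth, averaged over at least 3 assays.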

Escherichia coli [2] = test: Antimicrobial activity against efflux pump-positive Escherichia coli K-12 after 16 to 20 hrs by broth microdilution method; outline: as §1
Pseudomonas aeruginosa [3] = test: Antimicrobial activity against efflux pump mexAB-oprM-deficient Pseudomonas aeruginosa PAO1 after 16 to 20 hrs by broth microdilution method; outline: as §1
Enterococcus faecalis [4] = test: Antimicrobial activity vancomycin-resistant Enterococcus faecalis ATCC 51575 after 16 to 20 hrs by broth microdilution method
Outline: (§2)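 CLSI broth microdilution. Log-phase cultures in cation-adjusted Mueller–Hinton broth were seeded at 1×10^5 CFU/mL and incubated at 37 °C with shaking for 16–20 h. Compounds were diluted from DMSO stocks to a final 1% DMSO. Growth was read as OD600, and MIC was taken as the lowest concentration with no apparent growth. At least 3 runs were done, and the average MIC is reported in μg/ml.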

Staphylococcus aureus [5] = test: Antimicrobial activity against Staphylococcus aureus ATCC 25923 after 16 to 20 hrs by broth microdilution method; outline: as §2
Staphylococcus aureus [6] = test: Antimicrobial activity methicillin-resistant against Staphylococcus aureus clinical isolate 1094 after 16 to 20 hrs by broth microdilution method
Enterococcus faecalis [7] = test: Antimicrobial activity Enterococcus faecalis ATCC 29212 after 16 to 20 hrs by broth microdilution method; outline: as §1
Bacillus anthracis = test: Antimicrobial activity against Bacillus anthracis Sterne after 16 to 20 hrs by broth microdilution method; outline: as §2
Pseudomonas aeruginosa [8] = test: Antimicrobial activity against efflux pump-positive Pseudomonas aeruginosa PAO1 ATCC BAA-47 after 16 to 20 hrs by broth microdilution method; outline: as §1
Acinetobacter baumannii = test: Antimicrobial activity against Acinetobacter baumannii ATCC 19606 after 16 to 20 hrs by broth microdilution method; outline: as §1
Haemophilus influenzae = test: Antimicrobial activity against Haemophilus influenzae ATCC 10211 after 16 to 20 hrs by broth microdilution method
Outline: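 Broth microdilution per CLSI in Haemophilus Test Medium at 37 °C under 5% CO₂ for 16–20 h, seeded at 1×10^5 CFU/mL. Compound was added from DMSO stocks to 1% DMSO final. Growth was read as OD600. MIC (μg/ml) is the lowest concentration without apparent growth, averaged from at least 3 runs.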

Klebsiella pneumoniae = test: Antimicrobial activity against Klebsiella pneumoniae ATCC 13882 after 16 to 20 hrs by broth microdilution method; outline: as §1
Escherichia coli [9] = test: Selectivity ratio of MIC for efflux pump-positive Escherichia coli K-12 to MIC for TolC efflux-deficient Escherichia coli K-12
Pseudomonas aeruginosa [10] = test: Selectivity ratio of MIC for efflux pump-positive Pseudomonas aeruginosa PAO1 ATCC BAA-47 to MIC for efflux pump mexAB-oprM-deficient Pseudomonas aeruginosa PAO1
Pseudomonas aeruginosa [11] = test: Ratio of MBX 1066 MIC to compound MIC for Pseudomonas aeruginosa PAO1 ATCC BAA-47 after 16 to 20 hrs by broth microdilution method
Escherichia coli [12] = test: Ratio of MBX 1066 MIC to compound MIC for Escherichia coli K-12 after 16 to 20 hrs by broth microdilution method

CC(=O)O.c1cc2cc(-c3ccc(-c4cc5ccc(C6=NCCCN6)cc5[nH]4)nc3)[nH]c2cc1C1=NCCCN1
MIC (Escherichia coli [1]): 0.16 µg/mL
MIC (Escherichia coli [2]): 0.63 µg/mL
MIC (Pseudomonas aeruginosa [3]): 2.5 µg/mL
MIC (Enterococcus faecalis [4]): 0.16 µg/mL
MIC (Staphylococcus aureus [5]): 0.16 µg/mL
MIC (Staphylococcus aureus [6]): 0.16 µg/mL
MIC (Enterococcus faecalis [7]): 0.63 µg/mL
MIC (Bacillus anthracis): 0.16 µg/mL
MIC (Pseudomonas aeruginosa [8]): 2.5 µg/mL
MIC (Acinetobacter baumannii): 20 µg/mL
MIC (Haemophilus influenzae): 2.5 µg/mL
MIC (Klebsiella pneumoniae): 5 µg/mL

O=C(O)C(F)(F)F.c1cc2cc(-c3ccc(-c4cc5ccc(C6=NCCN6)cc5[nH]4)cc3)[nH]c2cc1C1=NCCN1
MIC (Escherichia coli [1]): 0.16 µg/mL
MIC (Escherichia coli [2]): 1.25 µg/mL
MIC (Pseudomonas aeruginosa [3]): 1.25 µg/mL
MIC (Enterococcus faecalis [4]): 0.16 µg/mL
MIC (Staphylococcus aureus [5]): 0.16 µg/mL
MIC (Staphylococcus aureus [6]): 0.16 µg/mL
MIC (Enterococcus faecalis [7]): 0.16 µg/mL
MIC (Bacillus anthracis): 0.31 µg/mL
MIC (Pseudomonas aeruginosa [8]): 7.5 µg/mL
Ratio (Escherichia coli [9]): 8
Ratio (Pseudomonas aeruginosa [10]): 6
MIC (Acinetobacter baumannii): > 80 µg/mL
MIC (Haemophilus influenzae): 0.63 µg/mL
MIC (Klebsiella pneumoniae): 0.31 µg/mL

O=C(O)C(F)(F)F.c1cc2cc(-c3ccc(-c4cc5ccc(C6=NCCCN6)cc5[nH]4)cc3)[nH]c2cc1C1=NCCCN1
MIC (Escherichia coli [1]): 0.16 µg/mL
MIC (Escherichia coli [2]): 0.16 µg/mL
MIC (Pseudomonas aeruginosa [3]): 0.31 µg/mL
MIC (Enterococcus faecalis [4]): 0.08 µg/mL
MIC (Staphylococcus aureus [5]): 0.08 µg/mL
MIC (Staphylococcus aureus [6]): 0.08 µg/mL
MIC (Enterococcus faecalis [7]): 0.08 µg/mL
MIC (Bacillus anthracis): 0.08 µg/mL
MIC (Pseudomonas aeruginosa [8]): 0.31 µg/mL
Ratio (Pseudomonas aeruginosa [11]): >20
Ratio (Escherichia coli [12]): 10
MIC (Acinetobacter baumannii): 2.5 µg/mL
MIC (Haemophilus influenzae): 0.31 µg/mL
MIC (Klebsiella pneumoniae): 0.31 µg/mL

CC1CN=C(c2ccc3cc(-c4ccc(-c5cc6ccc(C7=NCC(C)CN7)cc6[nH]5)cc4)[nH]c3c2)NC1.O=C(O)C(F)(F)F (centres undefined)
MIC (Escherichia coli [1]): 0.16 µg/mL
MIC (Escherichia coli [2]): 0.31 µg/mL
MIC (Pseudomonas aeruginosa [3]): 0.63 µg/mL
MIC (Enterococcus faecalis [4]): 0.08 µg/mL
MIC (Staphylococcus aureus [5]): 0.08 µg/mL
MIC (Staphylococcus aureus [6]): 0.08 µg/mL
MIC (Enterococcus faecalis [7]): 0.16 µg/mL
MIC (Bacillus anthracis): 0.08 µg/mL
MIC (Pseudomonas aeruginosa [8]): 0.63 µg/mL
MIC (Acinetobacter baumannii): 40 µg/mL
MIC (Haemophilus influenzae): 1.25 µg/mL
MIC (Klebsiella pneumoniae): 0.31 µg/mL

O=C(O)C(F)(F)F.OC1CN=C(c2ccc3cc(-c4ccc(-c5cc6ccc(C7=NCC(O)CN7)cc6[nH]5)cc4)[nH]c3c2)NC1 (centres undefined)
MIC (Escherichia coli [1]): 0.63 µg/mL
MIC (Escherichia coli [2]): 1.25 µg/mL
MIC (Pseudomonas aeruginosa [3]): 0.31 µg/mL
MIC (Enterococcus faecalis [4]): 0.63 µg/mL
MIC (Staphylococcus aureus [5]): 0.31 µg/mL
MIC (Staphylococcus aureus [6]): 0.31 µg/mL
MIC (Enterococcus faecalis [7]): 0.16 µg/mL
MIC (Bacillus anthracis): 0.16 µg/mL
MIC (Pseudomonas aeruginosa [8]): 1.25 µg/mL
MIC (Acinetobacter baumannii): > 80 µg/mL
MIC (Haemophilus influenzae): 1.25 µg/mL
MIC (Klebsiella pneumoniae): 0.63 µg/mL

COC1CN=C(c2ccc3cc(-c4ccc(-c5cc6ccc(C7=NCC(OC)CN7)cc6[nH]5)cc4)[nH]c3c2)NC1.O=C(O)C(F)(F)F (centres undefined)
MIC (Escherichia coli [1]): 0.31 µg/mL
MIC (Escherichia coli [2]): 5 µg/mL
MIC (Pseudomonas aeruginosa [3]): 2.5 µg/mL
MIC (Enterococcus faecalis [4]): 0.16 µg/mL
MIC (Staphylococcus aureus [5]): 0.16 µg/mL
MIC (Staphylococcus aureus [6]): 0.16 µg/mL
MIC (Enterococcus faecalis [7]): 0.16 µg/mL
MIC (Bacillus anthracis): 0.16 µg/mL
MIC (Pseudomonas aeruginosa [8]): 5 µg/mL
MIC (Acinetobacter baumannii): > 80 µg/mL
MIC (Klebsiella pneumoniae): 0.63 µg/mL

FC1CN=C(c2ccc3cc(-c4ccc(-c5cc6ccc(C7=NCC(F)CN7)cc6[nH]5)cc4)[nH]c3c2)NC1.O=C(O)C(F)(F)F (centres undefined)
MIC (Escherichia coli [1]): 0.31 µg/mL
MIC (Escherichia coli [2]): 0.63 µg/mL
MIC (Pseudomonas aeruginosa [3]): 0.31 µg/mL
MIC (Enterococcus faecalis [4]): 0.08 µg/mL
MIC (Staphylococcus aureus [5]): 0.08 µg/mL
MIC (Staphylococcus aureus [6]): 0.16 µg/mL
MIC (Enterococcus faecalis [7]): 0.16 µg/mL
MIC (Bacillus anthracis): 0.08 µg/mL
MIC (Pseudomonas aeruginosa [8]): 1.25 µg/mL
MIC (Acinetobacter baumannii): 40 µg/mL
MIC (Klebsiella pneumoniae): 0.31 µg/mL

CC1(C)CN=C(c2ccc3cc(-c4ccc(-c5cc6ccc(C7=NCC(C)(C)CN7)cc6[nH]5)cc4)[nH]c3c2)NC1.O=C(O)C(F)(F)F
MIC (Escherichia coli [1]): 0.63 µg/mL
MIC (Escherichia coli [2]): 0.63 µg/mL
MIC (Pseudomonas aeruginosa [3]): 40 µg/mL
MIC (Enterococcus faecalis [4]): 0.63 µg/mL
MIC (Staphylococcus aureus [5]): 0.31 µg/mL
MIC (Staphylococcus aureus [6]): 0.31 µg/mL
MIC (Enterococcus faecalis [7]): 0.31 µg/mL
MIC (Bacillus anthracis): 0.31 µg/mL
MIC (Pseudomonas aeruginosa [8]): 10 µg/mL
MIC (Acinetobacter baumannii): > 80 µg/mL
MIC (Haemophilus influenzae): 2.5 µg/mL
MIC (Klebsiella pneumoniae): 0.63 µg/mL

NC(=O)c1ccc2cc(-c3ccc(-c4cc5ccc(C(N)=O)cc5[nH]4)cc3)[nH]c2c1
MIC (Escherichia coli [1]): 5 µg/mL (≈ 12.7 µM)
MIC (Escherichia coli [2]): > 80 µg/mL
MIC (Pseudomonas aeruginosa [3]): > 80 µg/mL
MIC (Enterococcus faecalis [4]): > 80 µg/mL
MIC (Staphylococcus aureus [5]): 2.5 µg/mL (≈ 6.34 µM)
MIC (Staphylococcus aureus [6]): > 80 µg/mL
MIC (Enterococcus faecalis [7]): 10 µg/mL (≈ 25.4 µM)
MIC (Bacillus anthracis): > 80 µg/mL
MIC (Pseudomonas aeruginosa [8]): > 80 µg/mL
MIC (Acinetobacter baumannii): > 80 µg/mL
MIC (Klebsiella pneumoniae): > 80 µg/mL

NCc1ccc2cc(-c3ccc(-c4cc5ccc(CN)cc5[nH]4)cc3)[nH]c2c1.O=C(O)C(F)(F)F
MIC (Escherichia coli [1]): 1.25 µg/mL
MIC (Escherichia coli [2]): 5 µg/mL
MIC (Pseudomonas aeruginosa [3]): 40 µg/mL
MIC (Enterococcus faecalis [4]): 1.25 µg/mL
MIC (Staphylococcus aureus [5]): 0.63 µg/mL
MIC (Staphylococcus aureus [6]): 1.25 µg/mL
MIC (Enterococcus faecalis [7]): 1.25 µg/mL
MIC (Bacillus anthracis): 1.25 µg/mL
MIC (Pseudomonas aeruginosa [8]): 40 µg/mL
MIC (Acinetobacter baumannii): > 80 µg/mL
MIC (Klebsiella pneumoniae): 2.5 µg/mL

O=C(O)C(F)(F)F.c1cc2cc(-c3ccc(-c4cc5ccc(C6=NCCN6)cc5[nH]4)o3)[nH]c2cc1C1=NCCN1
MIC (Escherichia coli [1]): 0.63 µg/mL
MIC (Escherichia coli [2]): 20 µg/mL
MIC (Pseudomonas aeruginosa [3]): > 80 µg/mL
MIC (Enterococcus faecalis [4]): > 80 µg/mL
MIC (Staphylococcus aureus [5]): 40 µg/mL
MIC (Staphylococcus aureus [6]): 40 µg/mL
MIC (Enterococcus faecalis [7]): > 80 µg/mL
MIC (Bacillus anthracis): 5 µg/mL
MIC (Pseudomonas aeruginosa [8]): > 80 µg/mL
MIC (Acinetobacter baumannii): > 80 µg/mL
MIC (Klebsiella pneumoniae): > 80 µg/mL

O=C(O)C(F)(F)F.c1cc2cc(-c3ccc(-c4cc5ccc(C6=NCCN6)cc5[nH]4)s3)[nH]c2cc1C1=NCCN1
MIC (Escherichia coli [1]): 0.31 µg/mL
MIC (Escherichia coli [2]): 0.63 µg/mL
MIC (Pseudomonas aeruginosa [3]): 1.25 µg/mL
MIC (Enterococcus faecalis [4]): 1.25 µg/mL
MIC (Staphylococcus aureus [5]): 0.16 µg/mL
MIC (Staphylococcus aureus [6]): 0.31 µg/mL
MIC (Enterococcus faecalis [7]): 1.25 µg/mL
MIC (Bacillus anthracis): 0.16 µg/mL
MIC (Pseudomonas aeruginosa [8]): 10 µg/mL
MIC (Acinetobacter baumannii): 10 µg/mL
MIC (Haemophilus influenzae): 0.63 µg/mL
MIC (Klebsiella pneumoniae): 0.63 µg/mL

O=C(O)c1cn(C2CC2)c2cc(N3CCNCC3)c(F)cc2c1=O [CIPROFLOXACIN]
MIC (Escherichia coli [1]): ≤ 0.02 µg/mL
MIC (Escherichia coli [2]): ≤ 0.02 µg/mL
MIC (Pseudomonas aeruginosa [3]): ≤ 0.02 µg/mL
MIC (Enterococcus faecalis [4]): 0.63 µg/mL (≈ 1.9 µM)
MIC (Staphylococcus aureus [5]): 0.31 µg/mL (≈ 0.936 µM)
MIC (Enterococcus faecalis [7]): 1.25 µg/mL (≈ 3.77 µM)
MIC (Bacillus anthracis): 0.08 µg/mL (≈ 0.241 µM)
MIC (Pseudomonas aeruginosa [8]): 0.63 µg/mL (≈ 1.9 µM)
MIC (Acinetobacter baumannii): 1.25 µg/mL (≈ 3.77 µM)
MIC (Haemophilus influenzae): 10 µg/mL (≈ 30.2 µM)
MIC (Klebsiella pneumoniae): 0.04 µg/mL (≈ 0.121 µM)
